Measurements reported in the EternaBench riboswitch data.

Tested on: MS2 coat protein
Assay: apparent Kd, MS2 coat protein; higher = weaker binding; RNA-MaP array; FMN 200 µM where present
In short: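 Apparent Kd: the median of filtered binding-curve fits from single clusters. Designs were transcribed on Illumina sequencing-chip clusters by stalled E. coli RNA polymerase and titrated with SNAP-549-labelled MS2 coat protein from 0.7 or 1.5 nM, doubling to 3 µM, in 100 mM Tris-HCl pH 7.5, 80 mM KCl, 4 mM MgCl2, BSA, DTT, yeast tRNA and Tween-20. Each series ran without and then with constant ligand, and green signal was normalised to red-channel RNA signal and control-cluster median Fmax.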

[1] = designed as: OFF switch for flavin mononucleotide, no ligand
[2] = ligand present: flavin mononucleotide, designed as: OFF switch for flavin mononucleotide
[3] = designed as: ON switch for flavin mononucleotide, no ligand
[4] = ligand present: flavin mononucleotide, designed as: ON switch for flavin mononucleotide

CUAUGCCGAAUAGGAUAUUCGAUCAAAAGGAUAGAAGAAGGGUUACAUGAGGAUCACCCAUGUAUGCACAUGAGGAUCCCUUAG
apparent Kd [1]: 0.279 µM | apparent Kd [2]: 0.316 µM

GGUGCACGCACAGGAUAUCCGGCGGAGCUCGUCGGAGAAGGGUGACAUGAGGAUCACCCAUGUACGUGCAAUCCAGUUUGAGAG
apparent Kd [3]: 0.0238 µM | apparent Kd [4]: 0.0283 µM

UAUAUUUUUAUAGGAUAUGGAUAUGAUGCAUAUCCAGAAGGGUGAUUAUAAUAUAAUCUAUACAUGAGGAUCACCCAUGUUUAU
apparent Kd [3]: 0.242 µM | apparent Kd [4]: 0.072 µM

AAAAGCUCAGGAUAUACGGUCUGUUGUUGAAAAAGUAAAAAACAUGAGGAUCACCCAUGUAGAAGGGAGCGAAA
apparent Kd [1]: 0.0673 µM | apparent Kd [2]: 0.159 µM

AAGAAGACAGGAUAUACAUGAAAGAAAGAAAAGAAAAGAAAACAUGAGGAUCACCCAUGUAGAAGGGUCAAGAA
apparent Kd [1]: 0.0465 µM | apparent Kd [2]: 0.0592 µM

AAUAAACUCACAGGAUAUAGCAGAGGUCGCGUGUACUUACAGGCGACGAUGCUAGAAGGGUGACCACAUGAGGAUCACCCAUGU
apparent Kd [3]: 0.961 µM | apparent Kd [4]: 0.153 µM

CCUAAGGAGACAGGAUAUAGCGUGGUGGCCGGGCUCCAACGGCGAGCGGCGCUAGAAGGGUCACUACAUGAGGAUCACCCAUGU
apparent Kd [3]: 0.0102 µM | apparent Kd [4]: 0.0109 µM

UUGACGGCAGGAUAUACAUGAGGAUCACCCAUGUAAAUUUUUCGUUUAACUUGAAUGUGUAGAAGGGCCAAAUU
apparent Kd [1]: 0.019 µM | apparent Kd [2]: 0.02 µM

CUAGCAACAUGAGGAUCACCCAUGUAGGAUAUCGCUAUUGUAAUCAUGAAACAUGAUUACAAUAGCGAGAAGGACAUAUGCUAU
apparent Kd [1]: 0.00833 µM | apparent Kd [2]: 0.00983 µM

GUCGGAAACGACAAAAGUAGCAUAGGAGAAGGCAUGUCAUAAGACAUGAGGAUCACCCAUGUCCGUGAGGAUAUCCUAUGCUAC
apparent Kd [3]: 0.00814 µM | apparent Kd [4]: 0.00615 µM

CGAAACUACGAGAAGGACAUGUGGUCCUUCAGUUACAUGAGGAUCACCCAUGUAGGAUAUCGUAGUUUCAGGAUCGUGAGAUCA
apparent Kd [1]: 0.0374 µM | apparent Kd [2]: 0.007 µM

GCGUCACAAUUAGAACCAAUACGAACAUGAGGAUCACCCAUGUAGGAUAUGCUAGAAGUUGAGUUGCAGAAGGACAUUUAUCGC
apparent Kd [1]: 0.0106 µM | apparent Kd [2]: 0.0098 µM

CUGAUGUUAGGAUAUCAGGUCACGCGCGAAGGCGCGCGGCAUGAGAAGGAACAUGAGGAUCACCCAUGUGACGA
apparent Kd [1]: 0.0428 µM | apparent Kd [2]: 0.16 µM

UCGUAUAAGGGCAUUACACAUGAGGAUCACCCAUGUACGUUAGAGGAUAUGCAUUCCAGUUGAACGUAGAAGGCUAGAGAAGGG
apparent Kd [1]: 0.132 µM | apparent Kd [2]: 0.129 µM

GUUGUUUCUGAGGAUAUUAUUUUAUUCGAUUGAUAAGAAGGCAGUACAUGAGGAUCACCCAUGUGGGUAGUUUG
apparent Kd [1]: 0.0942 µM | apparent Kd [2]: 0.172 µM

UUACCUUAUGAGAAGGCGAUCAUGAAACAUGAUCGAGGAUAUCAUGUAAACAUGAGGAUCACCCAUGUAUGGGUAUUAUGGUAG
apparent Kd [3]: 0.133 µM | apparent Kd [4]: 0.0325 µM

GCUGCUAUCGCAGGAUAUUACAUGGGAAAUAAGACAUGAGGAUCACCCAUGUUAAAUAUCGUAAAUAAGAAGGGCGAUAGCAGC
apparent Kd [3]: 0.27 µM | apparent Kd [4]: 0.475 µM

UGGUCAUGAUCAGGAUAUUAACAUGGGCUACAUUAAGAAGGGAUAGUGAGAUGCGAACUGAACGACAUGAGGAUCACCCAUGUA
apparent Kd [3]: 0.0519 µM | apparent Kd [4]: 0.0358 µM

CUCAUGUAAGGAUAUCAGUAGUAAAAAAAUAAAAUUACUACUGAGAAGGUACAUGAGGAUCACCCAUGUAUCUU
apparent Kd [1]: 0.0848 µM | apparent Kd [2]: 0.0725 µM

UGUCUCAGAGGAUAUACAGGUGUAGAUCCUUUAGACCCUUGACAUGAGGAUCACCCAUGUAGAAGGCUGCAGAC
apparent Kd [1]: 0.0694 µM | apparent Kd [2]: 0.0264 µM

CGAUGGCAUGUAGGAUAUCGAGCUCAAAGAGCUCGAGAAGGACAUGAGGAUCACCCAUGUCGUCACAGACAGUGACGGCUAUCG
apparent Kd [1]: 0.0244 µM | apparent Kd [2]: 0.133 µM

AUCUCACAUGAGGAUCACCCAUGUUAGGAUAUUGUUUCUUGAUGAUUACAUCAAGCGAUAAGAAGGGACAGACU
apparent Kd [1]: 0.0256 µM | apparent Kd [2]: 0.0274 µM

AGAAGUUUGUAGAAGGACGACUAAUUUGUAUUCGUAGGAUAUACUAUUUACAUGAGGAUCACCCAUGUUUAAAUGGAACAAUGU
apparent Kd [1]: 0.007 µM | apparent Kd [2]: 0.0102 µM

UGAUCGAAAGAUCAUAGAUUCUGGCAGGAUAUGCAGUAGUUUUAAUUUACAUGAGGAUCACCCAUGUAGAAGGGCUAGAGUCUA
apparent Kd [1]: 0.00633 µM | apparent Kd [2]: 0.0074 µM

AAGUAGGGAGGAUAUACAUAGAUACAGAUUCAUGUGGAACUACAUGAGGAUCACCCAUGUAGAAGGCCCUAAUA
apparent Kd [1]: 0.0272 µM | apparent Kd [2]: 0.102 µM

CGAUAUUAUGCAGGAUAUCUUCCUUGAAUGAGGAGAGAAGGGCAUAGGGAGACAUAAGCCUUAUUACAUGAGGAUCACCCAUGU
apparent Kd [1]: 0.0107 µM | apparent Kd [2]: 0.00883 µM

UUAAAUCAUGUAGGAUAUGCAUGGCGAAGCUACGCAGAAGGACAUGAGGAUCACCCAUGUUAUAGCGACCAAGUAAGGUUGCAA
apparent Kd [1]: 0.0916 µM | apparent Kd [2]: 0.197 µM

GUAGCAUACCGAGGAUAUUCAUAUCGGAAACGAACAUGAGGAUCACCCAUGUGGCGAAAGCCUUGGGAGAAGGCGGAAUGCUAC
apparent Kd [3]: 0.589 µM | apparent Kd [4]: 0.0245 µM

AGUCGGAGCAGAGGAUAUACAUGAGGAUCACCCAUGUAAAUGGAAUAAGCCUGGAAACAGGCAAUGUAGAAGGCUGCUCCGACA
apparent Kd [1]: 0.075 µM | apparent Kd [2]: 0.716 µM

AGGAAGUCAGGAUAUGCUGCUCGUCACUUGCGUGAUGAGUAGCAGAAGGGACAUGAGGAUCACCCAUGUAAAGA
apparent Kd [1]: 0.0512 µM | apparent Kd [2]: 0.0651 µM

ACCAUUUACUAAUCCUCUAUACAUGAGGAUCACCCAUGUUUUGAGGAUAUCAGCGUGAAACACGCUGAGAAGGCAAAACAUUCG
apparent Kd [1]: 0.0735 µM | apparent Kd [2]: 0.104 µM

GGUACUAUCACAGGAUAUGCUUUCCUUUGGGAAGCAGAAGGGUGUAACAUGAGGAUCACCCAUGUGGUGCCAGGGCGUGGGCCC
apparent Kd [3]: 0.154 µM | apparent Kd [4]: 0.017 µM

ACGCGAUGGGAGAAGGUACUUUAAUUAGGUUACACAUGAGGAUCACCCAUGUAAGGAUAUCCCAUCGUUAAAUAUUAUACAGCA
apparent Kd [1]: 0.00616 µM | apparent Kd [2]: 0.00541 µM

UGUUGAUAGCAGAAGGACAUGAGGAUCACCCAUGUACGGAUACAAAUAUAUGUAGGAUAUGCUAUUGACUAAGAGUGAGCGUUC
apparent Kd [1]: 0.00578 µM | apparent Kd [2]: 0.00787 µM

CUGGGAUCAGUAGGAUAUGCCGGACAUGAGGAUCACCCAUGUAAGGCGUGCUUCCCUCACGUGCGGCAGAAGGGCUGCGUCACU
apparent Kd [1]: 0.0434 µM | apparent Kd [2]: 0.04 µM

GUAGCAACAUGAGGAUCACCCAUGUAGGAUAUCGCUAUUGUAAUCAUGAAACAUGAUUACAAUAGCGAGAAGGACAUAAGCUAC
apparent Kd [1]: 0.00667 µM | apparent Kd [2]: 0.00884 µM

AGGUACAUGAGGAUCACCCAUGUAAGAGACCUCAUGCGAUGUAGAAGGAUAAUCCGAGAAGAGGUAUAGGAUAUACAUGAGAAA
apparent Kd [1]: 0.177 µM | apparent Kd [2]: 0.149 µM

AUGGCGUGAGGAUAUGCGCAGGUUAACAUGAGGAUCACCCAUGUGGGCAUUGGUUUUCACGCAGAAGGUACGUUAA
apparent Kd [1]: 0.0145 µM | apparent Kd [2]: 0.0152 µM

UUUCAGCAAGGAUAUACGGGCUGUGCUUUUCAUUUCUUACAACAUGAGGAUCACCCAUGUAGAAGGUGCAUCUU
apparent Kd [1]: 0.0725 µM | apparent Kd [2]: 0.111 µM

AUUAUACAUGAGGAUCACCCAUGUAAUUAAUCUAGUAAGAUCUAGGAUAUCAGCUCGAAUAGAGCUGAGAAGGAGAUCACAUGU
apparent Kd [3]: 0.0536 µM | apparent Kd [4]: 0.0207 µM

GGAUAGGACAGAGGAUAUACAGAUAGGAUCUACUAUCAAACAGUCCUAACAUGAGGAUCACCCAUGUAGAAGGCUGUCCUAUCG
apparent Kd [1]: 0.0217 µM | apparent Kd [2]: 0.0803 µM

GUGCGGUCAGGAUAUGCAUGGCGGGACUUGCGUCGUGGCGUGGAGAAGGGACAUGAGGAUCACCCAUGUGGAGU
apparent Kd [1]: 0.0766 µM | apparent Kd [2]: 0.0453 µM

AAAUAAUUGUCAGGAUAUGGCAUGUAGACGAUGCCAGAAGGGACAUGAGGAUCACCCAUGUUGCUCAACACUGGGAGACGUAAG
apparent Kd [1]: 0.133 µM | apparent Kd [2]: 0.273 µM

UCGUAUACACAAGGAUAUCGAUGGCUUGUAGAUGCUACAUGAGGAUCACCCAUGUUUUUAUAUUGUGAGAAGGUGUAGUGUCGU
apparent Kd [3]: 0.141 µM | apparent Kd [4]: 0.221 µM

CUGAUGUGAGGAUAUCGGGCUACAGCCAGGCUGCUAGCAUACGAGAAGGCACAUGAGGAUCACCCAUGUGAGAA
apparent Kd [1]: 0.0483 µM | apparent Kd [2]: 0.0491 µM

CGCUCAAUUACUUUGAAUAGAAUCAGAAGGCGUUACAUGAGGAUCACCCAUGUUAUGACGUGUAACGAGGAUAUGAAUUGAGCG
apparent Kd [1]: 0.00718 µM | apparent Kd [2]: 0.0305 µM

AUGAGUAAAGCAGGAUAUCUAUUGUCUCUGUAACAUGAGGAUCACCCAUGUAGAGAAGGGCUUAGUCAUUCUCUUCGGAGUUGU
apparent Kd [1]: 0.0174 µM | apparent Kd [2]: 0.0166 µM

GCGUUGAACGAGAAGGCCAAUACAUGAGGAUCACCCAUGUUUAGAUGUUUUGGAGGAUAUCGUACGUAGUCAAAAGAGCAACGC
apparent Kd [1]: 0.0114 µM | apparent Kd [2]: 0.0102 µM

CCAAGCUGUGUGAGGAUAUGCUGAACCUUGGUUCAGCAGAAGGCACAUGAGGAUCACCCAUGUGAAAAGCUUGG
apparent Kd [1]: 0.0162 µM | apparent Kd [2]: 0.056 µM

UAUCUAUUUAUGGGAUUAGAUUAUGAGGAUAUCAUUUUUUUAUACAUGAGGAUCACCCAUGUUUCUGAGAAGGCAUAUUUAAUA
apparent Kd [3]: 0.0222 µM | apparent Kd [4]: 0.00812 µM

UGUACUAUAAGGUUAAUUGUAUAUUGAGAAGGCAUUCACAUGAGGAUCACCCAUGUAACAUGGGAUGAGGAUAUCAAUUUGUAC
apparent Kd [3]: 0.197 µM | apparent Kd [4]: 0.0334 µM

AACGUCUUAGGAUAUACACUGGGACUUGCCAUGUGGGCCCUACAUGAGGAUCACCCAUGUAGAAGGAAGACAUG
apparent Kd [1]: 0.0196 µM | apparent Kd [2]: 0.014 µM

AGUCAUACAGGAUAUACAUGAGGAUCACCCAUGUAUAUCCAAAAUGGGUGAUCCUCAUGUAGAAGGGUAUGACA
apparent Kd [1]: 0.0103 µM | apparent Kd [2]: 0.0105 µM

GAGGUGUUAGGAUAUCGGAGAUGGAGACCGACGGGAUGAGCCGAGAAGGAACAUGAGGAUCACCCAUGUAGGUG
apparent Kd [1]: 0.461 µM | apparent Kd [2]: 0.283 µM

UCCGCAUCUGAGAAGGGAUCUCCGCGGAAGGGAUCAGGAUAUCGGACAUGAGGAUCACCCAUGUGCCGUUAAAGGACACCUGGU
apparent Kd [2]: 0.00736 µM
